Measured values as given in ChEMBL document CHEMBL1156833, “The discovery of MK-0674, an orally bioavailable cathepsin K inhibitor” (Bioorg Med Chem Lett, 2010).

Tests used:
Homo sapiens [1] = species on record: Homo sapiens; test: Selectivity ratio of IC50 for human cathepsin L to IC50 for humanized rabbit cathepsin K
Homo sapiens [2] = species on record: Homo sapiens; test: Selectivity ratio of IC50 for human cathepsin S to IC50 for humanized rabbit cathepsin K
[3] = Oral bioavailability in rat; type: ADME, organism-based; conditions: in vivo
In short: (§1)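 Pharmacokinetics in rats, rabbits and rhesus monkeys after oral dosing in 1% methocel vehicle. Half-life and oral bioavailability were derived from the plasma profiles.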

Homo sapiens [4] = species on record: Homo sapiens; test: Selectivity ratio of IC50 for human cathepsin B to IC50 for humanized rabbit cathepsin K
Cathepsin K = Cathepsin K (Homo sapiens, UniProt P43235); test: Inhibition of humanized rabbit cathepsin K
Homo sapiens [5] = species on record: Homo sapiens; test: Selectivity ratio of IC50 for human cathepsin F to IC50 for humanized rabbit cathepsin K
[6] = Decrease in bone resorption assessed as corrected bone resorption measured as ratio of bone resorption IC50 x humanized rabbit cathepsin K IC50 to rabbit cathepsin K IC50 equation; type: functional, tissue-based, Bone element
[7] = Oral bioavailability in rhesus monkey; type: ADME, organism-based, Macaca mulatta; conditions: in vivo; in short: as §1
[8] = Metabolic stability in rabbit hepatocytes assessed as compound remaining; type: ADME, cell-based, Oryctolagus cuniculus, Hepatocyte
[9] = Metabolic stability in rhesus monkey hepatocytes assessed as compound remaining; type: ADME, cell-based, Macaca mulatta, Hepatocyte
Hepatocyte [10] = test: Metabolic stability in rat hepatocytes assessed as compound remaining; type: ADME, cell-based
[11] = Half life in po dosed rabbit; type: ADME, organism-based, Oryctolagus cuniculus; conditions: in vivo; in short: as §1
[12] = Half life in po dosed rhesus monkey; type: ADME, organism-based, Macaca mulatta; conditions: in vivo; in short: as §1
[13] = Half life in po dosed rat; type: ADME, organism-based; conditions: in vivo; in short: as §1
[14] = Oral bioavailability in rabbit; type: ADME, organism-based, Oryctolagus cuniculus; conditions: in vivo; in short: as §1
[15] = Oral bioavailability in squirrel monkey; type: ADME, organism-based; conditions: saimiri, in vivo
Canis familiaris [16] = test: Metabolic stability in dog at 25 mg/kg, po and 5 mg/kg, iv up to 24 hrs; type: ADME, organism-based, Canis lupus familiaris; conditions: in vivo
Rattus norvegicus [17] = test: Metabolic stability in rat at 25 mg/kg, po and 5 mg/kg, iv up to 24 hrs; type: ADME, organism-based; conditions: in vivo
Rattus norvegicus [18] = test: Metabolic stability in rat assessed as conversion to (S)-N-(1-cyanocyclopropyl)-2-((S)-1-(4'-((R)-2,2-difluoro-1-hydroxyethyl)biphenyl-4-yl)-2,2,2-trifluoroethylamino)-4-fluoro-4-methylpentanamide at 25 mg/kg, po; type: ADME, organism-based; set-up: dose 25 mg/kg, route oral; conditions: in vivo
Rattus norvegicus [19] = test: Metabolic stability in rat at 25 mg/kg, po after up to 24 hrs; type: ADME, organism-based; set-up: dose 25 mg/kg, route oral; conditions: in vivo
Hepatocyte [20] = test: (§2) Metabolic stability in human hepatocytes assessed as formation ratio of (S)-N-(1-cyanocyclopropyl)-2-((S)-1-(4'-((R)-2,2-difluoro-1-hydroxyethyl)biphenyl-4-yl)-2,2,2-trifluoroethylamino)-4-fluoro-4-methylpentanamide to (S)-N-(1-cyanocyclopropyl)-2-((S)-1-(4'-((S)-2,2-difluoro-1-hydroxyethyl)biphenyl-4-yl)-2,2,2-trifluoroethylamino)-4-fluoro-4-methylpentanamide; type: ADME, cell-based
[21] = as §2, with “rabbit” for “human”; type: ADME, cell-based, Oryctolagus cuniculus, Hepatocyte
Canis familiaris [22] = test: (§3) Metabolic stability in dog assessed as formation ratio of (S)-N-(1-cyanocyclopropyl)-2-((S)-1-(4'-((R)-2,2-difluoro-1-hydroxyethyl)biphenyl-4-yl)-2,2,2-trifluoroethylamino)-4-fluoro-4-methylpentanamide to (S)-N-(1-cyanocyclopropyl)-2-((S)-1-(4'-((S)-2,2-difluoro-1-hydroxyethyl)biphenyl-4-yl)-2,2,2-trifluoroethylamino)-4-fluoro-4-methylpentanamide at 25 mg/kg, po and 5 mg/kg, iv; type: ADME, organism-based, Canis lupus familiaris; conditions: in vivo
Hepatocyte [23] = test: as §2, with “rat” for “human”; type: ADME, cell-based
[24] = as §2, with “dog” for “human”; type: ADME, cell-based, Canis lupus familiaris, Hepatocyte
Rattus norvegicus [25] = test: as §3, with “rat” for “dog”; type: ADME, organism-based; conditions: in vivo

| Ratio IC50 (Homo sapiens [1]) | Ratio IC50 (Homo sapiens [2]) | bioavailability [3] | Ratio IC50 (Homo sapiens [4]) | IC50 (Cathepsin K) | Ratio IC50 (Homo sapiens [5]) | IC50 [6] | SMILES | other results |
| --- | --- | --- | --- | --- | --- | --- | --- | --- |
| 18000 | 210 | 7% | 3640 | 0.3 nM | 2760 | – | CC(C)(F)C[C@H](N[C@@H](c1ccc(-c2ccc(C3(O)CC3)cn2)cc1)C(F)(F)F)C(=O)NC1(C#N)CC1 | – |
| 6020 | 44 | – | 3000 | 0.4 nM | – | 8 nM | CC(C)(F)C[C@H](N[C@@H](c1ccc(-c2ccc3ncccc3c2)cc1)C(F)(F)F)C(=O)NC1(C#N)CC1 | – |
| 14100 | 197 | 86% | 1470 | 0.4 nM | 1600 | 7 nM | CC(C)(F)C[C@H](N[C@@H](c1ccc(-c2ccc([C@H](O)C(F)F)cc2)cc1)C(F)(F)F)C(=O)NC1(C#N)CC1 | bioavailability [7]: 139%; Stability [8]: 70%; Stability [9]: 88%; Stability (Hepatocyte [10]): 94%; half-life [11]: 8 h; half-life [12]: 6 h; half-life [13]: 10 h; bioavailability [14]: 132% |
| 1300 | 28 | – | 725 | 2.6 nM | – | 8 nM | CC(C)(F)C[C@H](N[C@@H](c1ccc(-c2ccc(S(C)(=O)=O)nc2)cc1)C(F)(F)F)C(=O)NC1(C#N)CC1 | – |
| 11100 | 766 | 8% | 1560 | 0.2 nM | 2380 | 12 nM | CC(C)(F)C[C@H](N[C@@H](c1ccc(-c2ccc(C3(C(N)=O)CC3)cc2)cc1)C(F)(F)F)C(=O)NC1(C#N)CC1 | bioavailability [15]: 5% |
| 3700 | 849 | – | 3920 | 0.5 nM | 3440 | 35 nM | CC(C)(F)C[C@H](N[C@@H](c1ccc(-c2ccc(C3(C(N)=O)CC3)cn2)cc1)C(F)(F)F)C(=O)NC1(C#N)CC1 | – |
| 11900 | 243 | 122% | 1160 | 0.4 nM | 1460 | 10 nM | CC(C)(F)C[C@H](N[C@@H](c1ccc(-c2ccc([C@@H](O)C(F)F)cc2)cc1)C(F)(F)F)C(=O)NC1(C#N)CC1 | bioavailability [7]: 64%; Stability [8]: 93%; Stability [9]: 93%; Stability (Hepatocyte [10]): 95%; half-life [11]: 14 h; half-life [12]: 11 h; half-life [13]: 7 h; bioavailability [14]: 70% |
| 21300 | 693 | – | 1440 | 0.2 nM | 3590 | 35 nM | C[C@H](C(N)=O)c1ccc(-c2ccc([C@H](N[C@@H](CC(C)(C)F)C(=O)NC3(C#N)CC3)C(F)(F)F)cc2)cc1 | – |
| 15000 | 300 | – | 5170 | 0.2 nM | 3230 | 5 nM | CC(C)(F)C[C@H](N[C@@H](c1ccc(-c2ccc(S(C)(=O)=O)cc2)cc1)C(F)(F)F)C(=O)NC1(C#N)CC1 [ODANACATIB] | – |
| – | – | – | – | – | – | – | [2H][C@](O)(c1ccc(-c2ccc([C@H](N[C@@H](CC(C)(C)F)C(=O)NC3(C#N)CC3)C(F)(F)F)cc2)cc1)C(F)F | Stability (Canis familiaris [16]): Stable; Stability (Rattus norvegicus [17]): Stable; Stability (Rattus norvegicus [18]): Unstable; Stability (Rattus norvegicus [19]): Stable |
| 28900 | 715 | 24% | 2200 | 0.2 nM | 2410 | 10 nM | CC(C)(F)C[C@H](N[C@@H](c1ccc(-c2ccc(C(C)(C)O)cc2)cc1)C(F)(F)F)C(=O)NC1(C#N)CC1 | half-life [13]: < 1 h |
| – | – | – | – | – | – | – | [2H][C@@](O)(c1ccc(-c2ccc([C@H](N[C@@H](CC(C)(C)F)C(=O)NC3(C#N)CC3)C(F)(F)F)cc2)cc1)C(F)F | Stability (Canis familiaris [16]): Stable; Stability (Rattus norvegicus [17]): Stable; Stability (Rattus norvegicus [18]): Unstable; Stability (Rattus norvegicus [19]): Stable |
| 11000 | 106 | – | 1420 | 0.2 nM | 1150 | 13 nM | CC(C)(F)C[C@H](N[C@@H](c1ccc(-c2ccc(C3(O)CC3)cc2)cc1)C(F)(F)F)C(=O)NC1(C#N)CC1 | – |
| 18800 | 777 | 10% | 4040 | 0.3 nM | 1980 | 14 nM | Cc1csc(-c2ccc([C@H](N[C@@H](CC(C)(C)F)C(=O)NC3(C#N)CC3)C(F)(F)F)cc2)n1 | bioavailability [15]: 5% |
| – | – | – | – | – | – | – | CC(C)(F)C[C@H](N[C@@H](c1ccc(-c2ccc(C(=O)C(F)F)cc2)cc1)C(F)(F)F)C(=O)NC1(C#N)CC1 | Ratio (Hepatocyte [20]): > 200; Stability (Canis familiaris [16]): Stable; Ratio [21]: 48; Stability (Rattus norvegicus [17]): Stable; Ratio (Canis familiaris [22]): 5; Ratio (Hepatocyte [23]): 24; Ratio [24]: 5; Ratio (Rattus norvegicus [25]): > 10; Stability (Rattus norvegicus [19]): Stable |
